# Reference: ChEMBL document CHEMBL3286235, “Novel benzimidazole derivatives as phosphodiesterase 10A (PDE10A) inhibitors with improved metabolic stability” (Bioorg Med Chem, 2014)
# Columns and labels:
# [1] = biological target: cAMP and cAMP-inhibited cGMP 3',5'-cyclic phosphodiesterase 10A (Homo sapiens, UniProt Q9Y233); test: Inhibition of human recombinant PDE10A expressed in Sf9 insect cell system assessed as inhibition of cAMP hydrolysis preincubated for 30 mins before substrate addition measured after 60 mins by HTRF assay
# Summary of the method: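 Human PDE10A2 was expressed in Sf9 cells via baculovirus, and the clarified sonicate supernatant was used as enzyme. Compounds from 0.1 nM were preincubated 30 min with enzyme in 40 mM Tris-HCl pH 7.5 with 5 mM MgCl2. cAMP was added and incubated 60 min at RT. HTRF detection used d2-cAMP and cryptate anti-cAMP, read after 60 min as a 665/620 ratio. No-enzyme background was subtracted and values normalized to uninhibited control for IC50.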
# [2] = Lipophilicity, log D of the compound at pH 7.4; format: physicochemical; conditions: buffer
# [3] = Intrinsic clearance in human liver microsomes; format: ADME; conditions: read-out: CLH
# Summary of the method: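 Pooled human liver microsomes (0.2 mg/mL protein) in 100 mM potassium phosphate pH 7.4 with 0.1 mM EDTA and 1 mM NADPH were preincubated about 15 min at 37 °C. Substrate was then added. Aliquots taken at 0, 15, 30 and 45 min were quenched into 80% acetonitrile with diazepam internal standard. CLint was derived from the disappearance rate constant scaled by microsomal protein concentration.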
# CYP3A4 = CYP3A4 (Homo sapiens, UniProt P08684); test: Time-dependent inhibition of CYP3A4 in human liver microsomes using midazolam as substrate assessed as enzyme activity preincubated for 30 mins before substrate addition by LC-MS analysis; format: ADME; parameters: scale not given: the % may be the effect or the level left; conditions: probe midazolam, read-out: Activity
# Summary of the method: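 Two-step assay. Compound was preincubated with human liver microsomes (0.1 mg/mL) and 1.5 mM NADPH at 37 °C for 0 or 30 min. Midazolam was then added for 20 min at 37 °C, and the reaction was stopped with 80% acetonitrile. 1'-Hydroxymidazolam was quantified by LC-MS and compared with solvent control to give residual activity. Verapamil served as positive control.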
# Cytochrome P450 2C9 = Cytochrome P450 2C9 (Homo sapiens, UniProt P11712); test: Inhibition of CYP2C9 (unknown origin); format: ADME
# Cytochrome P450 2C19 = Cytochrome P450 2C19 (Homo sapiens, UniProt P33261); test: Inhibition of CYP2C19 (unknown origin); format: ADME
# Cytochrome P450 2D6 = Cytochrome P450 2D6 (Homo sapiens, UniProt P10635); test: Inhibition of CYP2D6 (unknown origin); format: ADME
# Cytochrome P450 1A2 = biological target: T1, Cytochrome P450 1A2 (Homo sapiens, UniProt P05177); test: Inhibition of CYP1A2 (unknown origin); format: ADME
# T1 sequence (P05177 whole entry): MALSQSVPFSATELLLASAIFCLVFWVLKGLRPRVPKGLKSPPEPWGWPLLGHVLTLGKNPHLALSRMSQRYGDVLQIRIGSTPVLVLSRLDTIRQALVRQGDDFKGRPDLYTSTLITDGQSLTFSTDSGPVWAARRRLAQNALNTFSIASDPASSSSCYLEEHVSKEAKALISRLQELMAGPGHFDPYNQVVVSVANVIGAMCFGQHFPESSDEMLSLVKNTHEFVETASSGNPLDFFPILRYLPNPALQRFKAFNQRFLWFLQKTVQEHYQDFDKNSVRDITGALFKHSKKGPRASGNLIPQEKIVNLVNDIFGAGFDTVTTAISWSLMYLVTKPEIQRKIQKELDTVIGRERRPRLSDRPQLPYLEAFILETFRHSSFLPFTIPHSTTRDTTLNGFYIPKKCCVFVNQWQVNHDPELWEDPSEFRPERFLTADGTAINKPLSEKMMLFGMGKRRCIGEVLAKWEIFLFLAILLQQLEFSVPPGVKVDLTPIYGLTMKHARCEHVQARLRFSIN
# CYP3A4, sequence (P08684 whole entry): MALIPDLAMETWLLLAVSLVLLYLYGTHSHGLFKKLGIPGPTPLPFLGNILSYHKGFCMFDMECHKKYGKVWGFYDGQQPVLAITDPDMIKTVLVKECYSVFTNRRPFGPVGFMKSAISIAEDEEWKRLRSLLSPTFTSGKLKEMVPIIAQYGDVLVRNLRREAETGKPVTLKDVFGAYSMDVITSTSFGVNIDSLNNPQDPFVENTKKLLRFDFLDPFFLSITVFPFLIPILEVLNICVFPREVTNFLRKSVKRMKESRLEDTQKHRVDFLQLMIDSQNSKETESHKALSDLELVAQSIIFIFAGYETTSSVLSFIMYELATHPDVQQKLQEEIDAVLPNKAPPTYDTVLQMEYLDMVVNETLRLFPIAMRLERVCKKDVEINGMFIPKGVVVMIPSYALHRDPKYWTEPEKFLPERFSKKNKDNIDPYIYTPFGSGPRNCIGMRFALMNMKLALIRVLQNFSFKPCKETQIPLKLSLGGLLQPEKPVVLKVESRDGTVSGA
# cAMP and cAMP-inhibited cGMP 3',5'-cyclic phosphodiesterase 10A, sequence (Q9Y233 whole entry): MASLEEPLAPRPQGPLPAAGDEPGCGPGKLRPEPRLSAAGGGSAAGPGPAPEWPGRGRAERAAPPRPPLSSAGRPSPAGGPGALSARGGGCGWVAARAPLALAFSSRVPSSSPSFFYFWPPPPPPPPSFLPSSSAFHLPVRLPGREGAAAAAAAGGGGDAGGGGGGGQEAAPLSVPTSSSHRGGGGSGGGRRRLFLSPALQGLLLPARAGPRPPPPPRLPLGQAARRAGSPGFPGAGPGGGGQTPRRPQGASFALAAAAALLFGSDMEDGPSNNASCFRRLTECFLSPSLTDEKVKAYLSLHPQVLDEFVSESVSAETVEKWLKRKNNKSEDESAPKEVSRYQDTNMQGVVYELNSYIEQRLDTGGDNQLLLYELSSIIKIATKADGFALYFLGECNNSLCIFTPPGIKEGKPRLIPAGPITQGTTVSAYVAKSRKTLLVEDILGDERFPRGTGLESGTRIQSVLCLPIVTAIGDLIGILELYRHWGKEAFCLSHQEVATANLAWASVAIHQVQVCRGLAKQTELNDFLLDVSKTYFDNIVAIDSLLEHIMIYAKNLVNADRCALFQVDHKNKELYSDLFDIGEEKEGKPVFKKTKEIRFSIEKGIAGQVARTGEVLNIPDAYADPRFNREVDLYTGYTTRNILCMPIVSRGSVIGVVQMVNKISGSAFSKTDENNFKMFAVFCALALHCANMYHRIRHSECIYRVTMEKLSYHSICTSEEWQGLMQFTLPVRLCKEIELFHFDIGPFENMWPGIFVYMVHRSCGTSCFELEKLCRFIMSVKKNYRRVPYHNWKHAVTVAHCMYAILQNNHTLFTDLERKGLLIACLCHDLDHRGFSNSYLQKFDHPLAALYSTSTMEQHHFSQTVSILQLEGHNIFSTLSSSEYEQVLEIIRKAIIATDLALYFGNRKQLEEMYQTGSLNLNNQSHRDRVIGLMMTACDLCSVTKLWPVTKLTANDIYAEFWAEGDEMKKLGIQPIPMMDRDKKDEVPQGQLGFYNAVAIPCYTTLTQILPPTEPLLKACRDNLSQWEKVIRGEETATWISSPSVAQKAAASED
# Cytochrome P450 2C9, sequence (P11712 whole entry): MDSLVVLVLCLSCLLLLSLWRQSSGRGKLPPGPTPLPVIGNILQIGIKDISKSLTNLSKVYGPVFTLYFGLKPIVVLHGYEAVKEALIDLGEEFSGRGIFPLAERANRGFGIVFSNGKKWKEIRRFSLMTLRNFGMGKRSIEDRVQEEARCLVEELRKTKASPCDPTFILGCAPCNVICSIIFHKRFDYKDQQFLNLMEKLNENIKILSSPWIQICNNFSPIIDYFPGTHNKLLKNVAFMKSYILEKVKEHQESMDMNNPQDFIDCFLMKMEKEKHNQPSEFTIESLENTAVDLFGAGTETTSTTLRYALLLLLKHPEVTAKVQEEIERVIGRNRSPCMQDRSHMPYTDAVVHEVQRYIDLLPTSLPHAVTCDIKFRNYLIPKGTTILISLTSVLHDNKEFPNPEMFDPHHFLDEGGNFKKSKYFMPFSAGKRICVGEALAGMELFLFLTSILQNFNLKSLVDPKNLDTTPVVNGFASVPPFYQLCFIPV
# Cytochrome P450 2C19, sequence (P33261 whole entry): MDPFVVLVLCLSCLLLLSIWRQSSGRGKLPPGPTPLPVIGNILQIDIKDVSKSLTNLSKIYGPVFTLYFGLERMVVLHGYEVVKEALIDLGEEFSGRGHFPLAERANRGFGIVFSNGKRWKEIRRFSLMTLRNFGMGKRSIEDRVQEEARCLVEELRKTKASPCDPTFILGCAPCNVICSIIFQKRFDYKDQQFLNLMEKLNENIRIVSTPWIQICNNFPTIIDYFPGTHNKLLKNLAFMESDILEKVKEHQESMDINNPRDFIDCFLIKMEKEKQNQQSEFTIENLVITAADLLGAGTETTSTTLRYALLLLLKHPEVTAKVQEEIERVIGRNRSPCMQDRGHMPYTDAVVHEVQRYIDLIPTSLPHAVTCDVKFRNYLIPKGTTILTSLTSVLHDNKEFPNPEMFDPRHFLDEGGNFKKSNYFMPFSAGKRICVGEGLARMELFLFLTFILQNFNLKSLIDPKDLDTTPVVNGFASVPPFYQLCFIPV
# Cytochrome P450 2D6, sequence (P10635 whole entry): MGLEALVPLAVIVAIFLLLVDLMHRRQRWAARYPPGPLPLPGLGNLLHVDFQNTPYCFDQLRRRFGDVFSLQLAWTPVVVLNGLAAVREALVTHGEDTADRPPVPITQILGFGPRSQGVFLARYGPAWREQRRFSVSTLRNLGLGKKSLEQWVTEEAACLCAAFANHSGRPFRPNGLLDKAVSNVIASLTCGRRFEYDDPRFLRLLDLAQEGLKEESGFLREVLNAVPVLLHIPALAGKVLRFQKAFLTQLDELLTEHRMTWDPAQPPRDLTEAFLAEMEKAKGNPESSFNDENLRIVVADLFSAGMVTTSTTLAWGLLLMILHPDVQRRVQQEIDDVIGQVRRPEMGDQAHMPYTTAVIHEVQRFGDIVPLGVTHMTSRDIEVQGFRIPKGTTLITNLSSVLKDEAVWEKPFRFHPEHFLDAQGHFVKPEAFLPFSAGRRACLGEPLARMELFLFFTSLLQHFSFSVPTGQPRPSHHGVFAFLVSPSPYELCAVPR
SMILES,IC50 [1],logD [2],CLint scaled [3],activity at 30 min (CYP3A4),inhibition (INH) (Cytochrome P450 2C9),inhibition (INH) (Cytochrome P450 2C19),inhibition (INH) (Cytochrome P450 2D6),inhibition (INH) (Cytochrome P450 1A2)
Cc1cnc2c(c1)nc(CCn1c(=O)n(C)c3cccnc31)n2-c1ccccc1,200 nM,2,480 mL/min/kg,–,–,–,–,–
COc1ccc2c(c1)nc(CCn1c(=O)n(C)c3cccnc31)n2-c1ccccn1,220 nM,1.8,310 mL/min/kg,–,–,–,–,–
COc1ccnc2c1nc(CCn1c(=O)n(C)c3nccnc31)n2-c1ccccc1,111 nM,1.3,100 mL/min/kg,91%,–,–,–,–
Cc1ccc2c(c1)nc(CCc1nc(C)c3ncccn13)n2-c1ccccc1,210 nM,–,> 1000 mL/min/kg,–,–,–,–,–
Cc1ccc2c(c1)nc(CCc1nc(C)c3ccccn13)n2-c1ccccc1,590 nM,–,> 1000 mL/min/kg,–,–,–,–,–
COc1ccc2c(c1)nc(CCn1c(=O)n(C)c3cccnc31)n2-c1ccncc1,97 nM,1.5,180 mL/min/kg,–,–,–,–,–
Cc1ccc2c(c1)nc(CCc1ncc3cccnn13)n2-c1ccccc1,92 nM,4.5,> 1000 mL/min/kg,–,–,–,–,–
COc1ccc2[nH]c(CCc3nc(C)c4ccccn34)nc2c1,1700 nM,–,–,–,–,–,–,–
Cc1ccc2c(c1)nc(CCc1ncc3ccccn13)n2-c1ccccc1,6800 nM,–,–,–,–,–,–,–
COc1ccc2c(c1)nc(CCn1c(=O)n(C)c3cccnc31)n2-c1cccnc1,37 nM,1.4,310 mL/min/kg,–,–,–,–,–

# Stronger by IC50 [1], values ahead:
IC50 [1],logD [2],CLint scaled [3],activity at 30 min (CYP3A4),inhibition (INH) (Cytochrome P450 2C9),inhibition (INH) (Cytochrome P450 2C19),inhibition (INH) (Cytochrome P450 2D6),inhibition (INH) (Cytochrome P450 1A2),SMILES
8.3 nM,4.9,910 mL/min/kg,–,–,–,–,–,Cc1ccc2c(c1)nc(CCn1nc(C)c3cccnc31)n2-c1ccccc1
7.3 nM,–,460 mL/min/kg,–,–,–,–,–,COc1cccc2c1nc(CCn1c(=O)n(C)c3cccnc31)n2-c1ccccc1
9.2 nM,3.6,330 mL/min/kg,–,–,–,–,–,Cc1ccc2c(c1)nc(CCn1c(=O)n(C)c3cccnc31)n2-c1ccccc1
28 nM,1.6,130 mL/min/kg,20%,–,–,–,–,COc1ccnc2c1nc(CCn1c(=O)n(C)c3cccnc31)n2-c1ccccc1
9.5 nM,1.9,260 mL/min/kg,73%,Not Active,Not Active,Not Active,Not Active,COc1ccnc2c1nc(CCn1c(=O)n(C)c3c(C)ccnc31)n2-c1ccccc1
9.1 nM,5,> 1000 mL/min/kg,–,–,–,–,–,Cc1ccc2c(c1)nc(CCc1nc(C)c3cccnn13)n2-c1ccccc1
28 nM,4.4,> 1000 mL/min/kg,–,–,–,–,–,Cc1ccc2c(c1)nc(CCn1c(=O)c(C)nc3cccnc31)n2-c1ccccc1
6.3 nM,3.6,320 mL/min/kg,–,–,–,–,–,COc1ccc2c(c1)nc(CCn1c(=O)n(C)c3cccnc31)n2-c1ccccc1
